# Experimental data of several laboratories.
# Lines come from different studies, so protocols differ.
# Matrix: plasma
SMILES,test system,conditions,Tmax [h]
CN1CC[C@@H](c2c(O)cc(O)c3c(=O)cc(-c4ccc(C(F)(F)F)cc4Cl)oc23)[C@@H]1CO,human,"oral, 50 mg, patients",4.1
NS(=O)(=O)OC[C@@H]1C[C@@H](n2ccc3c(N[C@H]4CCc5ccccc54)ncnc32)C[C@@H]1O,human,"intravenous, 20 mg/m², patients",1.03
Cc1ccc(C(=O)Nc2ccc(CN3CCN(C)CC3)c(C(F)(F)F)c2)cc1C#Cc1cnc2[nH]ncc2c1,human,"oral, 40 mg, healthy volunteers",8
COc1ccc([C@@H](O)c2cc(-c3ncnc4cc(N5CCOCC5)ccc34)c(F)cc2Cl)nn1,human,"oral, 400 mg, single dose, patients",1.08
NC(=S)NN=Cc1ncccc1N,human,"oral, 100 mg",0.9
Cl.[2H]C([2H])([2H])CC(=O)c1cnc(NC(=O)C2CC2)cc1Nc1cccc(-c2ncn(C([2H])([2H])[2H])n2)c1OC,human,"oral, 20 mg, multiple doses, once daily, fasted",2.1
Cn1cc(Nc2nc(N)nc(-c3cccc(-n4ccc5cc(C6CC6)cc(F)c5c4=O)c3CO)n2)cn1,human,"oral, 900 mg, single dose, fasted, suspension",4
CNC(=O)n1ccc2cc(Oc3ccnc(NC(=O)c4ccc(C5CCN(CCO)CC5)cc4)c3)c(OCCOC)cc21,human,"oral, 35 mg, single dose, healthy volunteers",2
CC(C)n1c(Nc2cccnc2)nc2cnc(Nc3ccc(N4CCN(C)CC4)cc3)nc21,male human,"oral, 100 mg, single dose, healthy volunteers",1.5
